Source: PubChem
MC4R antag cAMP: human MC4R antagonism in cAMP assay; inhibition, % at 6.5 µM; MC4R-expressing cells, MTII-stimulated cAMP, LANCE TR-FRET; P32245; hit rate 0.48% among 360,000;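 active = inhibition above its plate's cutoff, the mean of tested wells on that plate plus 3 SD, cut at about 29% in these data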
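material = U2OS cells stably expressing human melanocortin 4 receptor (MC4R) | also added = Melanotan II challenge | dosing = single nominal compound dose of 6.5 µM | detection = TR-FRET with Eu-cAMP and labeled anti-cAMP, 671 nm | replication = singlicate | timing = compound 30 min, challenge 1 h, detection 1 h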
MC4R barr agon: agonists of human melanocortin 4 receptor (MC4R) beta-arrestin; hit rate 0.98% among 360,000; U2OS MC4R beta-arrestin complementation, luminescence; percent of melanotan II response, DMSO zero; AID 540308; activation, % at 8.9 µM;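 active = activation above a per-plate cutoff, the mean activation of sample wells on that plate plus 3 SD, cut at about 8% in these data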
HTR2A ag: activates the mouse 5-HT2A serotonin receptor; activation, % at 7.6 µM; P35363; CHO-K1 mHTR2A beta-arrestin complementation, luminescence; percent of 30 µM serotonin response; AID 624169; hit rate 0.66% among 360,000;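 active = activation above a run cutoff, the mean activation of all tested compounds plus 3 SD, cut at about 14% in these data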
Target sequence (P35363 whole entry, looked up): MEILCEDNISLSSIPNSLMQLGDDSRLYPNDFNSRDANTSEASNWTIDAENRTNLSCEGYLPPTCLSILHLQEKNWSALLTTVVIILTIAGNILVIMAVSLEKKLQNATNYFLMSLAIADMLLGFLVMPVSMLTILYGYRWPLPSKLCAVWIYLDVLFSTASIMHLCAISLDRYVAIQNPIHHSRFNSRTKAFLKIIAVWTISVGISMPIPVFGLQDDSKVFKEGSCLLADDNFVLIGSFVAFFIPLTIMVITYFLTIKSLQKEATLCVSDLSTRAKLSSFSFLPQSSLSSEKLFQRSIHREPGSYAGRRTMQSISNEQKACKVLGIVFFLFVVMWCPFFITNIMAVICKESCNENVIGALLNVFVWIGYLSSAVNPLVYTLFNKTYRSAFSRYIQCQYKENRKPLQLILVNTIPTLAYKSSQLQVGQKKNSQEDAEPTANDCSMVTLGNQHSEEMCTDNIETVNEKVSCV
EBI2 antag: antagonists of human EBI2 receptor; hit rate 0.81% among 360,000; P32249; inhibition, % at 5 µM; EBI2 beta-arrestin recruitment, luminescence, 7a,25-OHC stimulated; in the data active = inhibition above about 38%;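 also: enzyme fragment complementation signal reports receptor beta-arrestin coupling in cells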
A number is an active result; n = inactive; x = not tested or not shown. Shown are actives, neighbours in structure and some others; about 2.8% of the full set was active somewhere.

SMILES	MC4R antag cAMP	MC4R barr agon	HTR2A ag	EBI2 antag
O=C(CN1C(=O)NC(Cc2ccccc2)C1=O)Nc1ccc(OC(F)F)cc1 (stereo not given)	n	n	n	n
COC(=O)c1c(NC(=O)/C=C/C(=O)O)sc(C)c1-c1ccc(C)cc1	n	n	n	n
COc1cc2c(cc1OC)C(c1ccc(-c3ccccc3Cl)o1)=NCC2	n	n	n	49.1
COC(=O)C1=NNC(C(=O)OC)C1c1ccccc1 (stereo not given)	n	n	n	n
CC(C)(C)c1ccc(/C=N/Nc2nncn2N)cc1	n	n	n	n
CCOc1ccc(C(=O)C(CCC(CN(C)C)C(=O)c2ccc(OCC)cc2)CN(C)C)cc1 (stereo not given)	n	9.5	n	n
CC(=NNc1nc2ccccc2s1)c1ccncn1	n	n	n	55.1
Cc1ccc(CNC(=O)c2ccc(Cn3cc(-c4ccc(C)cc4)nc3-c3ccncc3)cc2)cc1	n	n	n	71
CCc1ccc2c(c1)cc(CN(C(=S)Nc1cccc(C)c1)C1CC1)c1nnnn12	n	13	n	n
N#CC1=C(SCC(=O)Nc2cccc3cccnc23)NC(=O)C(C#N)C12CCCCC2 (stereo not given)	n	n	16.2	n
c1ccc(CNc2nc(NCc3ccccc3)c3ccccc3n2)cc1	n	8.6	n	n
Cc1ccc(-c2nnc(SCC(=O)Nc3ccc(S(=O)(=O)N4CCCCCC4)cc3)o2)cc1	n	9.3	n	n
COc1ccc(C2C(O)C(c3c[nH]c4ccccc34)=NN2C(=O)CCl)cc1 (stereo not given)	n	16	n	n
COc1ccc(NC(=O)COC(=O)C2CCCN2C(=O)OC(C)(C)C)cc1Cl (stereo not given)	n	n	n	n
O=C1NC(=O)c2cc(Oc3ccc([N+](=O)[O-])cc3)ccc21	n	n	n	n
CCCCCCCCCCCC1=C(O)C(=O)C=C(O)C1=O	n	16	n	n
COc1ccc2cc3cc(C(=O)Nc4cc(OC)c(OC)c(OC)c4)oc3nc2c1	n	n	n	n
CCN(CC)C(=O)C1=C(C)N(CCC2=CCCCC2)C(=O)C(CC(=O)NCCN2CCOCC2)C1 (stereo not given)	n	n	n	n
CCCCn1nnnc1C(c1cc2ccccc2o1)N1CCN(CC(=O)N2CCCC2)CC1 (stereo not given)	x	x	n	n
CN(C)c1ccc(-c2ccnc3c2CC(C)(C(=O)NCc2cccc(Cl)c2)O3)cc1 (stereo not given)	n	n	n	n
COC(=O)[C@@]1(C(C)C)N=C(c2cc(OC)c(OC)c(OC)c2)[C@]2(O1)C(=O)N(C)c1ccc(Br)cc12	x	x	n	n
Cc1ccc(NC(=O)c2nc[nH]c2C(=O)NC2CCN(C(=O)OC(C)(C)C)CC2)cc1	n	n	n	n
O=C(NCCc1cn2cccnc2n1)C1CCC(=O)N(Cc2ccccc2F)C1 (stereo not given)	n	n	n	n
O=C1C=CC(=O)N1c1cccc(-c2ccccc2)c1	48	n	n	n
Cc1ccc(NC(=O)CN2CCN(C(=O)C3CC3)CC2)c(F)c1	n	n	n	n
SMILES	MC4R antag cAMP	MC4R barr agon	HTR2A ag	EBI2 antag
Cc1cc(C)c2c(N)c(C(=O)Nc3ccccc3Cl)sc2n1	n	8.4	n	n
Oc1ccccc1CNc1ccc(Br)cn1	n	49	n	n
CC1=C(C(=O)N(C(C)C)C(C)C)CC(CC(=O)NCc2cccs2)C(=O)N1CCCN1CCCC1=O (stereo not given)	x	x	n	n
CC(C)CC(N)c1csc(NC(=O)Nc2ccccc2C(C)(C)C)n1 (stereo not given)	n	n	n	n
CC(=O)OCCCNc1cc(Sc2ccc(Cl)cc2)c2nonc2c1[N+](=O)[O-]	n	n	n	68
O=C1CCc2cc(S(=O)(=O)NCc3ccccc3Cl)cc3c2N1CC3	n	n	n	n
Cc1cc(N2C(=O)C3CCC(c4ccccc4)CC3C2=O)no1 (stereo not given)	n	n	n	n
CCOC(=O)C1CCCN(C2=NC(=O)/C(=C/c3ccc(O)c(OCC)c3)S2)C1 (stereo not given)	n	n	n	n
COc1ccccc1CCNC(=O)c1cc(-c2ccccn2)nc2ccccc12	n	n	n	n
Cc1cc2nc(-c3ccccc3Br)n(/C=C(\c3ccccc3)n3c(=O)[nH]c4ccccc43)c2cc1C	x	x	n	n
O=C(OCn1ncc(Br)c(Br)c1=O)c1ccc(F)cc1	47	n	n	50
COc1cccc(OCC(=O)Nc2ccccc2-c2ccccc2)c1	n	n	n	n
COC(=O)c1c(C)[nH]c(C(=O)C(C)OC(=O)C2CC2)c1C (stereo not given)	n	n	n	n
O=C(Nc1ccccc1)c1ccc(-c2ccccc2Cl)o1	n	8.5	n	n
CCc1ccc2nc(N(CCCN(C)C)C(=O)c3ccc(S(=O)(=O)N(C)C4CCCCC4)cc3)sc2c1	n	13	n	n
CC1(c2ccccc2)NC(=O)N(CC(=O)NCc2cccc(Cl)c2)C1=O (stereo not given)	n	n	n	n
CCCCCCCN(C(=O)CCl)c1cccc(C)c1	n	9.0	n	n
C[C@@H]1COc2cccc(N3CCC[C@@H]3CO)c2S(=O)(=O)N1	x	x	n	n
CCn1c(SCC(=O)O)nnc1-c1ccccc1OC	n	n	n	n
C=CC[C@@H](CC(=O)N(CCO)Cc1ccccc1)C(=O)N[C@H](COC(=O)[C@@H](CC=C)CC(=O)OC(C)(C)C)Cc1ccccc1	n	9.3	n	n
Cc1ccccc1OCC(O)Cn1c(=N)n(Cc2ccccc2)c2ccccc21 (stereo not given)	n	9.1	n	n
O=C(Nc1ccc(Cl)c(C(F)(F)F)c1)C1Cc2c(-c3ccc4c(c3)OCO4)ccnc2O1 (stereo not given)	n	n	n	n
CCCn1nnnc1NC(=O)COc1ccc(Br)cc1	n	n	n	n
O=C1C=C(c2ccc(Oc3ccccc3)cc2)C[C@@H](c2ccc(F)cc2)C1	n	n	n	n
O=C(OCn1ncc(Br)c(Br)c1=O)c1ccccc1Cl	n	n	n	47
SMILES	MC4R antag cAMP	MC4R barr agon	HTR2A ag	EBI2 antag
Cc1ccc2nc(-c3ccc(SCC(=O)Nc4nnc(C)s4)nc3)[nH]c2c1	n	11	n	n
Cc1ccc(/C=C2\SC(N3CCCCC3)=NC2=O)cc1	n	n	n	80.7
OC(COc1ccc(Cl)cc1)CN1CCN(c2ccccn2)CC1 (stereo not given)	n	n	n	n
O=C(COc1ccccc1)N(Cc1ccccc1)c1nc(-c2ccccc2)cs1	n	21	n	n
COc1ccc(CC(=O)Nc2ccc(N3CCN(c4ccc(OC)cc4)CC3)c(C#N)c2)cc1	n	8.6	n	n
CC(=O)c1ccc(OC2(C)CCN(Cc3ccc4ccccc4c3)C2)cc1 (stereo not given)	n	n	n	n
Cc1ccc(C)c(N2CCN(C(=O)CCCOc3cc(=O)n(C)c4ccccc34)CC2)c1	n	11.7	n	n
Cc1ccc(SCC(=O)Nc2ccc(-c3nc4ccccc4[nH]3)cc2)cc1	n	8.3	n	n
